# Results published in ChEMBL document CHEMBL1133514, “Activation mechanisms of nucleoside phosphoramidate prodrugs” (J Med Chem, 2000).
# Key:
# [1] = Rate constants determined using 31P NMR Kinetics experiments at 37 degrees Centigrade; assay type: ADME
# Summary of the method: (§1)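 Compound (0.015-0.076 mmol) dissolved in about 90 µL CH3CN or THF, then diluted to 0.50 mL with 0.1-0.4 M cacodylate or acetate buffer; pH 7.4 target (7.0-8.0 accepted), 37 °C. Monitored by 31P NMR every 2.5 min for 30 min, then every 5 min; relative peak areas fitted by least squares to first-order kinetics to give rate constants and t1/2.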
# [2] = Half-life period for the compound was determined; assay type: ADME; summary of the method: as §1
SMILES,K [1] [min⁻¹],half-life [2] [min]
Cc1cn([C@H]2C[C@H](O)[C@@H](COP(=O)(O)N(C)CCBr)O2)c(=O)[nH]c1=O,0.2,3.4
O=P(O)(OCC1CCCO1)On1nnc2ccccc21 (centres undefined),0.011,61
CN(CCBr)P(=O)(OCC1CCCO1)On1nnc2ccccc21 (centres undefined),0.094,7.4
CCN(CC)CC.Cc1cn([C@H]2C[C@H](O)[C@@H](COP(=O)(O)N(C)CCBr)O2)c(=O)[nH]c1=O,0.19,3.7
Cc1cn([C@H]2C[C@H](O)[C@@H](COP(=O)(On3nnc4ccccc43)N(C)CCBr)O2)c(=O)[nH]c1=O (some centres undefined),0.15,4.7
Cc1cn([C@H]2C[C@H](O)[C@@H](COP(=O)(O)On3nnc4ccccc43)O2)c(=O)[nH]c1=O,0.0042,164
COP(=O)(OCC1CCCO1)N(C)CCO (centres undefined),0.43,1.6
